Consider 16 compounds from ChEMBL document CHEMBL1130394 (J Med Chem, 1997).

The test system of assay [1] is KB. The assay can be described thus: Inhibitory concentration that reduced the viability of KB cell population by 50%. It counts as functional, cell-based. To be noted: Homo sapiens. The gist of the method: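 KB cells in Eagle's MEM with 10% calf serum, 37 °C, humidified 5% CO2, seeded at 3 × 10³ cells/mL and cultured 24 h. Compounds added in triplicate at several concentrations, with compound-free control wells, for 3 days. Value is the concentration reducing cell count by 50%.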

Assay [2] relates to HT-29. Nature of the assay: Inhibitory concentration that reduced the viability of HT 29 cell population by 50%. It counts as functional, cell-based. To be noted: Homo sapiens.
The target in assay [3] is T1, DNA topoisomerase 1 (Homo sapiens, UniProt P11387).
T1 sequence (P11387 whole entry): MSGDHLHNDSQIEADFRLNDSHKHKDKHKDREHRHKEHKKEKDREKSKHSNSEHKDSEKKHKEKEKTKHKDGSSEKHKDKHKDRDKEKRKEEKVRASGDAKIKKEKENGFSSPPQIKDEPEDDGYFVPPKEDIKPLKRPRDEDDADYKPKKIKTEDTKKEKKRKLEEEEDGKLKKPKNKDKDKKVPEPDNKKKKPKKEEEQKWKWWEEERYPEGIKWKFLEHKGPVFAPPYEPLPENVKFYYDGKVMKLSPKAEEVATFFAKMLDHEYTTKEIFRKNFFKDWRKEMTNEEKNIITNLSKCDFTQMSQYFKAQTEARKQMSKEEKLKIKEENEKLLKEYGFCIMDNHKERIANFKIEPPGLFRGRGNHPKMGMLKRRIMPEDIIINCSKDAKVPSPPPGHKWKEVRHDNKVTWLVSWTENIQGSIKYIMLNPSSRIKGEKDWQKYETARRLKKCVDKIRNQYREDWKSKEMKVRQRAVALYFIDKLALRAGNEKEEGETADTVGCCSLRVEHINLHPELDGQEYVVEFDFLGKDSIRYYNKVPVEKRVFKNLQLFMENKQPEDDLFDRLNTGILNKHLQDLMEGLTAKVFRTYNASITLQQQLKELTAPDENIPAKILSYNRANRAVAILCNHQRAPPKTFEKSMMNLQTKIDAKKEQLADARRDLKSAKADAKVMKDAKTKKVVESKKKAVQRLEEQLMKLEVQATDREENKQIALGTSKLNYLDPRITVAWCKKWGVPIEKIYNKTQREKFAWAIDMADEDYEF
Nature of the assay: Inhibit supercoil relaxation property of topoisomerase I. The gist of the method: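 Supercoiled pBR322 DNA (0.25 μg) incubated with topoisomerase I (0.5 unit) and ligand, 30 min at 37 °C. Then a further 30 min at 37 °C in SDS-containing loading buffer, agarose gel run overnight, and ethidium bromide staining. Supercoiled DNA remaining was quantified by laser densitometry of the photographic negative.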

In assay [4] the test system is SK-VLB. The assay can be described thus: Inhibitory concentration that reduced the viability of SKVLB cell population by 50%. The assay is classed as functional, cell-based. To be noted: Homo sapiens.
Assay [5] has as its system SK-OV-3. The assay can be described thus: Inhibitory concentration the viability of SKOV 3 cell population by 50%. The assay is classed as functional, cell-based. To be noted: Homo sapiens.

`CCC1(O)C(=O)OCc2c1cc1n(c2=O)Cc2cc3cc(OCCN)ccc3nc2-1` (centres undefined): the IC50 in assay [1] was 0.175 µM.

Turning to `CCCC(=O)Nc1cn(COC)c(C(=O)NCCOc2ccc3nc4c(cc3c2)Cn2c-4cc3c(c2=O)COC(=O)C3(O)CC)n1` (centres undefined), the IC50 in assay [2] was 6.9 µM; in assay [3], 2.38 µM; in assay [4], > 10 µM; in assay [1], 1 µM; in assay [5], 1.3 µM.

As to `CCCC(=O)Nc1cc(C(=O)NCCOc2ccc3nc4c(cc3c2)Cn2c-4cc3c(c2=O)COC(=O)C3(O)CC)n(COC)c1` (centres undefined), the IC50 in assay [2] was 8.1 µM; in assay [4], > 10 µM; in assay [1], 15.3 µM; in assay [5], 5.1 µM.

Regarding `CCC1(O)C(=O)OCc2c1cc1n(c2=O)Cc2cc3cc(OCC(=O)O)ccc3nc2-1` (centres undefined), the IC50 came to 2.8 µM in assay [2]; 1.12 µM in assay [3]; 2.1 µM in assay [4]; 0.25 µM in assay [1]; 1.2 µM in assay [5].

On to `CCC1(O)C(=O)OCc2c1cc1n(c2=O)Cc2cc3cc(OCCNC(=O)c4cc(NC(=O)CCCN(C)C)cn4COC)ccc3nc2-1` (centres undefined), for which the IC50 turned out to be 3.4 µM in assay [2]; 2.6 µM in assay [3]; 3.5 µM in assay [4]; 5.68 µM in assay [1]; 1.5 µM in assay [5].

Consider `CCCC(=O)Nc1ccc(C(=O)Nc2cc(C(=O)Nc3cc(C(=O)NCCOc4ccc5nc6c(cc5c4)Cn4c-6cc5c(c4=O)COC(=O)C5(O)CC)n(COC)c3)n(COC)c2)n1COC` (racemic), for which the concentration for half-maximal inhibition (IC50) was 7.1 µM in assay [2], > 10 µM in assay [4], 5.09 µM in assay [1] and 3.6 µM in assay [5].

Regarding `CCC1(O)C(=O)OCc2c1cc1n(c2=O)Cc2cc3cc(OCCNC(=O)c4cc(NC(=O)c5cc(NC(=O)c6ccc(NC(=O)CCCN(C)C)n6COC)cn5COC)cn4COC)ccc3nc2-1` (racemic), the IC50 in assay [2] was > 10 µM; in assay [3], 1.97 µM; in assay [4] it was > 10 µM; in assay [1], 1 µM; in assay [5], 9.7 µM.

As to `CCCC(=O)Nc1cn(COC)c(C(=O)Nc2cn(COC)c(C(=O)NCCOc3ccc4nc5c(cc4c3)Cn3c-5cc4c(c3=O)COC(=O)C4(O)CC)n2)n1` (racemic), the IC50 in assay [2] was 6 µM; in assay [3], 2.42 µM; in assay [4] it was > 10 µM; in assay [1] it was 3.08 µM; in assay [5] it was 3.2 µM.

As to `CCC1(O)C(=O)OCc2c1cc1n(c2=O)Cc2cc3cc(OCC(=O)ONc4cc(C(=O)Nc5cc(C(=O)Nc6cc(C(=O)NCCCN(C)C)n(COC)c6)n(COC)c5)n(COC)c4)ccc3nc2-1` (racemic), the IC50 in assay [2] is > 10 µM; in assay [3], 11.9 µM; in assay [4] it was > 10 µM; in assay [1], 5.5 µM; in assay [5] it was > 10 µM.

Consider `CCC1(O)C(=O)OCc2c1cc1n(c2=O)Cc2cc3cc(OCCNC(=O)c4cc(NC(=O)c5cc(NC(=O)CCCN(C)C)cn5COC)cn4COC)ccc3nc2-1` (racemic), for which the IC50 in assay [2] was 6.2 µM; in assay [3], 4.82 µM; in assay [4], > 10 µM; in assay [1], 6.29 µM; in assay [5], 4.3 µM.

With `CCC1(O)C(=O)OCc2c1cc1n(c2=O)Cc2cc3cc(OCC(=O)ONc4cc(C(=O)Nc5cc(C(=O)NCCCN(C)C)n(COC)c5)n(COC)c4)ccc3nc2-1` (racemic), the IC50 in assay [2] was > 10 µM; in assay [4] it was > 10 µM; in assay [1], 0.663 µM; in assay [5], > 10 µM.

With `CCCC(=O)Nc1cc(C(=O)Nc2cc(C(=O)NCCOc3ccc4nc5c(cc4c3)Cn3c-5cc4c(c3=O)COC(=O)C4(O)CC)n(COC)c2)n(COC)c1` (racemic), the IC50 in assay [2] is > 10 µM; in assay [3], 16.6 µM; in assay [4], > 10 µM; in assay [1] it was 3.25 µM; in assay [5], > 10 µM.

With `CCC1(O)C(=O)OCc2c1cc1n(c2=O)Cc2cc3ccccc3nc2-1` (single isomer, unassigned) [CAMPTOTHECIN], the IC50 in assay [2] was 0.0878 µM; in assay [4], 0.053 µM; in assay [1], 0.008 µM; in assay [5], 0.051 µM.

As to `COc1cccc2c1C(=O)c1c(O)c3c(c(O)c1C2=O)C[C@@](O)(C(=O)CO)C[C@@H]3O[C@H]1C[C@H](N)[C@H](O)[C@H](C)O1` [DOXORUBICIN], the IC50 is 0.28 µM in assay [2], 6.54 µM in assay [4], 0.015 µM in assay [1] and 0.0251 µM in assay [5].

Consider `Cn1cc(NC(=O)c2cc(NC(=O)CNC(=N)N)cn2C)cc1C(=O)NCCC(=N)N` [NETROPSIN], for which the IC50 is 44.7 µM in assay [2], 62 µM in assay [3], > 10 µM in assay [4] and 47.1 µM in assay [1].

Regarding `Cn1cc(NC(=O)c2cc(NC(=O)c3cc(NC=O)cn3C)cn2C)cc1C(=O)NCCC(=N)N` [STALLIMYCIN], the IC50 in assay [2] is 54.7 µM; in assay [3], 2.7 µM; in assay [4], > 10 µM; in assay [1], 8.4 µM.

One may read the IC50 as the concentration needed to halve the response being measured.
